From ChEMBL document CHEMBL1140995, “Synthesis and biological evaluation of aminomethylphenol derivatives as inhibitors of the murine GABA transporters mGAT1-mGAT4” (Eur J Med Chem, 2008)

How the values were obtained:
[1] = molecular target: Sodium- and chloride-dependent GABA transporter 1 (Mus musculus) (UniProt P31648); test: Inhibition of [3H]GABA uptake at mouse GAT1 expressed in HEK cells assessed as remaining [3H]GABA uptake at 100 uM relative to control; type: cell-based; details: HEK293
Method in brief: (§1)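 Stably transfected HEK cells were trypsinized, washed in PBS, and resuspended in Krebs-Tris buffer pH 7.2 at about 100,000 cells/well. They were pre-equilibrated 25 min at 37 °C with compound in 1% DMSO, then given 8 nM [³H]GABA plus 32 nM unlabeled GABA for 4 min.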

[2] = molecular target: T1, GABA transporter 3 (Mus musculus) (UniProt P31649); test: Inhibition of [3H]GABA uptake at mouse GAT3 expressed in HEK cells assessed as remaining [3H]GABA uptake at 100 uM relative to control; type: cell-based; details: HEK293; method in brief: as §1
T1 sequence (whole entry): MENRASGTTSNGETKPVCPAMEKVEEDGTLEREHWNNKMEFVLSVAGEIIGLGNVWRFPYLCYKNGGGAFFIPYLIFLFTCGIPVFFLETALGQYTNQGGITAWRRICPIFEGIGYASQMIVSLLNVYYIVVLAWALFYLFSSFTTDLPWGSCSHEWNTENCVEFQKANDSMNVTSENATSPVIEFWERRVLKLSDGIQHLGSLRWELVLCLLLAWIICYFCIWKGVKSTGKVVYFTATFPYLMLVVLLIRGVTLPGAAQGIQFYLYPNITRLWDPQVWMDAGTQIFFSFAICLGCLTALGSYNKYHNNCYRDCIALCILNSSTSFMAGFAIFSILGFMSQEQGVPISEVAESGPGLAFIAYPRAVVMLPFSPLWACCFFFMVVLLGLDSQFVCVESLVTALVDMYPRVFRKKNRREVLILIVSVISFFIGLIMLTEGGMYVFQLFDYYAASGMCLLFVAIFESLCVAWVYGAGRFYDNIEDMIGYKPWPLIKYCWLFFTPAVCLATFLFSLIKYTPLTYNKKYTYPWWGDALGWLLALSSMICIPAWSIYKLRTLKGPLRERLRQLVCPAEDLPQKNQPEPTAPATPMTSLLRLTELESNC

[3] = molecular target: T2, GABA transporter 4 (Mus musculus) (UniProt P31650); test: Inhibition of [3H]GABA uptake at mouse GAT4 expressed in HEK cells assessed as remaining [3H]GABA uptake at 100 uM relative to control; type: cell-based; details: HEK293; method in brief: as §1
T2 sequence (whole entry): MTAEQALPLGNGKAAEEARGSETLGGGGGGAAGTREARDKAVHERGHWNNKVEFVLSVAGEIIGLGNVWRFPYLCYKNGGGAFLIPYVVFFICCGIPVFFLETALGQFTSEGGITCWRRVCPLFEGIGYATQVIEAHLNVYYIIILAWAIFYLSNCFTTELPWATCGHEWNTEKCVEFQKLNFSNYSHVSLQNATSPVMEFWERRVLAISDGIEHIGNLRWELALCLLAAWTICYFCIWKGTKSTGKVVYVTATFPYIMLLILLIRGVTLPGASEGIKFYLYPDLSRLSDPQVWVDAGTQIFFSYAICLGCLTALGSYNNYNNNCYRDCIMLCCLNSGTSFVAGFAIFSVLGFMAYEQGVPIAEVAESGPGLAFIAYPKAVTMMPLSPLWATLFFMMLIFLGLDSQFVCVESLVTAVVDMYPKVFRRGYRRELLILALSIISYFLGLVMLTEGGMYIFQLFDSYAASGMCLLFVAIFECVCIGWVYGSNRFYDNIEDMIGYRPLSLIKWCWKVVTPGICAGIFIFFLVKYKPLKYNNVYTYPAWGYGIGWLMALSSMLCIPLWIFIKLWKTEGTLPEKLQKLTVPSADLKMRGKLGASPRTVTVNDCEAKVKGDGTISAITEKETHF

[4] = molecular target: T3, GABA transporter 2 (Mus musculus) (UniProt P31651); test: Inhibition of [3H]GABA uptake at mouse GAT2 expressed in HEK cells assessed as remaining [3H]GABA uptake at 100 uM relative to control; type: cell-based; details: HEK293
T3 sequence (whole entry): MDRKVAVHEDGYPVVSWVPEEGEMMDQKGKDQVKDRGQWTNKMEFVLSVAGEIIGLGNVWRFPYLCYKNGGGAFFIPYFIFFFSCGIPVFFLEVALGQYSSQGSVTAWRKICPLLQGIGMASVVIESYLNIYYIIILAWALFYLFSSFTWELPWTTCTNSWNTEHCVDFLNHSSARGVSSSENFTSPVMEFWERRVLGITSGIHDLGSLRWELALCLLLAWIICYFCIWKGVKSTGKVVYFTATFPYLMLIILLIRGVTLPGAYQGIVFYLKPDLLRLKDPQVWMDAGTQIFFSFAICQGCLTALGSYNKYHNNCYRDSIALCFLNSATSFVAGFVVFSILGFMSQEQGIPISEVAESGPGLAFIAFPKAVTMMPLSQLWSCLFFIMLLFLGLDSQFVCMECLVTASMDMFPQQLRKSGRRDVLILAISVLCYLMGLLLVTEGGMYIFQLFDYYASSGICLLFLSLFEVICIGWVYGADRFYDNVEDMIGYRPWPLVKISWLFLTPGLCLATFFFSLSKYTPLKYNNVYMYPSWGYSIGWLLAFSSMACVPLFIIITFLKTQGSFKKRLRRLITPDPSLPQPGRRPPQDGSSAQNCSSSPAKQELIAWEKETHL
Method in brief: (§2)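 Stable mGAT2-HEK cells were trypsinized, PBS-washed, and suspended in Krebs-Tris pH 7.2 at about 200,000 cells/well. Cells were preincubated 25 min at 37 °C with compound (1% DMSO), then exposed to 20 nM [³H]GABA plus 20 nM unlabeled GABA for 10 min.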

GABA transporter 3 = molecular target: T4, GABA transporter 3 (Mus musculus, UniProt P31649); test: Inhibition of [3H]GABA uptake at mouse GAT3 expressed in HEK cells; type: cell-based, HEK293
T4 sequence (P31649 whole entry): T1 sequence (whole entry)

[5] = molecular target: Sodium- and chloride-dependent GABA transporter 1 (Mus musculus, UniProt P31648); test: Inhibition of [3H]GABA uptake at mouse GAT1 expressed in HEK cells; type: cell-based, HEK293
GABA transporter 2 = molecular target: T5, GABA transporter 2 (Mus musculus, UniProt P31651); test: Inhibition of [3H]GABA uptake at mouse GAT2 expressed in HEK cells; type: cell-based, HEK293; method in brief: as §2
T5 sequence (P31651 whole entry): T3 sequence (whole entry)

GABA transporter 4 = molecular target: T6, GABA transporter 4 (Mus musculus, UniProt P31650); test: Inhibition of [3H]GABA uptake at mouse GAT4 expressed in HEK cells; type: cell-based, HEK293
T6 sequence (P31650 whole entry): T2 sequence (whole entry)

| SMILES | Activity [1] | Activity [2] | Activity [3] | Activity [4] | IC50 (GABA transporter 3; read-out: pIC50 (converted)) | IC50 [5] | IC50 (GABA transporter 2) | IC50 (GABA transporter 4) | IC50 (GABA transporter 3; read-out: IC50) |
| --- | --- | --- | --- | --- | --- | --- | --- | --- | --- |
| Oc1cccc(CNCCC(c2ccccc2)c2ccccc2)c1 |  |  |  |  | 38 µM | 87.1 µM | 47.9 µM | 50.1 µM |  |
| Oc1cccc(CNCCC=C(c2ccccc2)c2ccccc2)c1 |  |  |  |  | 7.94 µM | 28.8 µM | 17.8 µM | 20.9 µM |  |
| COc1ccc(C(OCCNCc2cccc(O)c2)(c2ccc(OC)cc2)c2ccc(OC)cc2)cc1 |  |  |  |  | 9.55 µM | 43.7 µM | 12.9 µM | 7.76 µM |  |
| COc1ccc(C(OCCNCc2ccccc2O)(c2ccc(OC)cc2)c2ccc(OC)cc2)cc1 |  |  |  |  | 8.32 µM | 26.9 µM | 11.7 µM | 16.2 µM |  |
| O=C(O)C1CCCN(CCC=C(c2ccccc2)c2ccccc2)C1 (configuration not stated) |  |  |  |  | 195 µM | 0.692 µM | 372 µM | 275 µM |  |
| O=C(O)C1=CCCNC1 [GUVACINE] |  |  |  |  | 25.7 µM | 13.5 µM | 490 µM | 25.7 µM |  |
| CCCCCCCCCCCCNCc1ccc(OC)c(O)c1 |  |  |  |  | 2.69 µM | 12.3 µM | 12.6 µM | 8.71 µM |  |
| COc1ccc(C(OCCNCc2ccc(OC)c(O)c2)(c2ccc(OC)cc2)c2ccc(OC)cc2)cc1 |  |  |  |  | 8.91 µM | 25.7 µM | 20.9 µM | 14.5 µM |  |
| CCCCCCCCCCCCNCc1ccccc1O |  |  |  |  | 18.6 µM | 58.9 µM | 28.8 µM | 63.1 µM |  |
| COc1ccc(C(OCCNCc2ccc(F)c(O)c2F)(c2ccc(OC)cc2)c2ccc(OC)cc2)cc1 |  |  | 82% | 54% |  | 85.1 µM |  |  | 10.2 µM |
| O=C(O)C1=CCCN(CCON=C(c2ccccc2)c2ccccc2)C1 |  |  |  |  | 240 µM | 0.148 µM | 631 µM | 851 µM |  |
| CCCCCCCCCCCCNCc1cccc(O)c1 |  |  |  |  | 5.62 µM | 20.9 µM | 15.1 µM | 25.1 µM |  |
| Oc1ccccc1CNCCC(c1ccccc1)c1ccccc1 |  |  |  |  | 24.5 µM | 52.5 µM | 18.2 µM | 25.1 µM |  |

Next, values leading:

| Activity [1] | Activity [2] | Activity [3] | Activity [4] | IC50 (GABA transporter 3; read-out: pIC50 (converted)) | IC50 [5] | IC50 (GABA transporter 2) | IC50 (GABA transporter 4) | IC50 (GABA transporter 3; read-out: IC50) | SMILES |
| --- | --- | --- | --- | --- | --- | --- | --- | --- | --- |
| 70% | 66% | 76% | 82% |  |  |  |  |  | Oc1c(F)cc(CNCCC=C(c2ccccc2)c2ccccc2)cc1F |
|  |  |  |  | 12 µM | 18.6 µM | 19.5 µM | 22.9 µM |  | COc1ccc(CNCCC=C(c2ccccc2)c2ccccc2)cc1O |
|  |  |  | 56% |  |  |  |  |  | COc1ccc(C(OCCN2CCC[C@H](C(=O)O)C2)(c2ccc(OC)cc2)c2ccc(OC)cc2)cc1 |
| 59% | 51% | 67% | 64% |  |  |  |  |  | COc1ccc(C(OCCNCc2cc(F)c(O)c(F)c2)(c2ccc(OC)cc2)c2ccc(OC)cc2)cc1 |
|  |  |  |  | 7.76 µM | 33.1 µM | 14.5 µM | 14.8 µM |  | Oc1ccccc1CNCCC=C(c1ccccc1)c1ccccc1 |
| 87% | 56% | 64% | 89% |  |  |  |  |  | COc1ccc(C(OCCNCc2c(F)cc(F)c(O)c2F)(c2ccc(OC)cc2)c2ccc(OC)cc2)cc1 |
|  | 64% | 73% | 52% |  | 0.132 µM |  |  |  | Cc1ccsc1C(=CCCN1CCC[C@@H](C(=O)O)C1)c1sccc1C [TIAGABINE] |
